Laboratory results published in PubChem BioAssay AID588478 (ICCB-Longwood Screening Facility, Harvard Medical School, 2011).
“And” between values parts separate entries of the source, which are not always exact repeats. Equal values may be shown once. Hit rate of the full screen: of about 330,000 compounds, about 1,100 (0.33%) were called active.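 Rule for the calls: active = mean inhibition over replicate wells above about 20% (limit read from the data); inactive = the rest.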 The entries come from a sample that favours actives as a whole.

Target: Ubiquitin carboxyl-terminal hydrolase isozyme L5 (Homo sapiens) (UniProt Q9Y5K5)
Test: inhibitors of human UCH37 deubiquitinase, primary screen, biochemical, Ub-AMC cleavage, fluorescence (AID 588478);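 note: 0% = compound-free wells with enzyme and 100% = wells lacking proteasome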
Conditions: purified proteasome/UCH37, Ub-AMC cleavage fluorescence; stronger effect = higher value; concentration not given here
Method in brief: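 Assay system: Proteasome-bound UCH37. Buffer or medium: pH 7.4 Tris-HCl (50 mM) with ovalbumin, ATP-MgCl2, DTT. Incubation: 30 min preincubation with enzyme, 25 min cleavage at room temperature. Measured by: fluorescence, ex 355 nm, em 460 nm. Read-out basis: percent inhibition. Control set: wells without proteasome as full block, compound-free enzyme plus substrate as uninhibited.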

Sequence of Ubiquitin carboxyl-terminal hydrolase isozyme L5 (Homo sapiens) (Q9Y5K5 whole entry, looked up): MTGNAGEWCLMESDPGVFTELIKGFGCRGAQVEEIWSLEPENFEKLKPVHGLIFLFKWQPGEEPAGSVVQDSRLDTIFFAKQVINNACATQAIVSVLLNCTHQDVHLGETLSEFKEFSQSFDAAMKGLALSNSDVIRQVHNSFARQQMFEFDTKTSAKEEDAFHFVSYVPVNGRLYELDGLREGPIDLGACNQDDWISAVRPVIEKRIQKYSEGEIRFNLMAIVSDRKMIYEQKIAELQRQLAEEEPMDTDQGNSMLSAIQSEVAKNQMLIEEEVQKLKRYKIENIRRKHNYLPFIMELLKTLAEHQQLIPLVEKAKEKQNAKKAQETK

SMILES | inhibition
COc1ccc(C(=O)NCC(=O)NN=Cc2cn[nH]c2-c2ccccc2)cc1 | 1.68% (inactive)
CC(Oc1cccc(Cl)c1)c1ccnc2nc(N=CN(C)C)nn12 (stereo not given) | -41% (inactive)
Cc1cc(C)c(COc2ccc(C=Nn3c(C)n[nH]c3=S)cc2)c(C)c1 | 2.64% (inactive)
N#C/C(=C\c1ccc(N2CCOCC2)o1)C(=O)N1CCOCC1 | 15.4% (inactive)
CC(=NNc1cc(N2CCOCC2)ncn1)c1ccccc1 | 2.94% (inactive)
CC(=O)N1C(=O)/C(=C2\SC(=S)N(NC(=O)c3ccc(O)cc3)C2=O)c2ccccc21 | 40.9% (active)
CN(C)c1nc(NN=Cc2c[nH]c3ccccc23)nc(N2CCOCC2)n1 | 5.58% (inactive)
COc1ccc(C2/C(=C(/O)c3ccccc3)C(=O)C(=O)N2c2ncccn2)cc1OC (stereo not given) | 7.11% (inactive)
O=C(NN=Cc1cc2cc3c(cc2nc1Cl)OCO3)c1ccncc1 | -62.6% (inactive)
O=C(Cc1ccccc1)NNC(=O)C1CCN(c2ncccn2)CC1 | -5.78% (inactive)
O=S1(=O)CCC(=NNc2ccc(C(F)(F)F)cn2)c2cc(F)ccc21 | 0.609% (inactive)
CC(CC(=O)Nc1cc(C)ccn1)=NNC(=O)c1cccc(C)c1O | -6.85% (inactive)
CC(C)(C)c1ccc(C=NNC(=S)Nc2cccnc2)cc1 | 2.4% (inactive)
CC(=O)NC(=S)Nc1ccc(NC(=S)NC(=O)c2ccc([N+](=O)[O-])cc2)cc1 | 5.88% (inactive)
Cc1ccc(NC(=O)N2CCC(c3nc4c(nnn4Cc4c(F)cccc4Cl)c(=O)[nH]3)CC2)cc1 | 1.34% (inactive)
O=C1c2ccccc2NC(c2ccco2)N1N=Cc1ccco1 (stereo not given) | -3.31% (inactive)
COc1ccc(OCC(=O)NN=C(C)CC(=O)Nc2ccc(OC)cc2[N+](=O)[O-])cc1 | 5.56% (inactive)
CCOC(=O)N1CCN(C(=O)C(C)NC(=O)c2ccco2)CC1 (stereo not given) | 1.14% (inactive)
COc1cccc(C2/C(=C(/O)c3ccc(F)cc3)C(=O)C(=O)N2CCN(C)C)c1 (stereo not given) | 26.3% (active)
CC1(C)CC(=O)CC(=NNC(=O)c2ccc(-c3ccccc3)cc2)C1 | 3.09% (inactive)
CCOc1cc(C=NNC(=O)C(N)=O)cc(Br)c1O | 13.3% (inactive)
CCCOc1ccc(CNC(=O)C2CCN(c3nn4c(=O)cc(C)nc4s3)CC2)cc1 | 1.32% (inactive)
Cc1ccc(Cn2nnc3c(=O)[nH]c(C4CCN(S(=O)(=O)/C=C/c5ccccc5)CC4)nc32)cc1 | 0.769% (inactive)
O=[N+]([O-])c1cc(S(=O)(=O)N2CCCC2)ccc1NN=Cc1cccnc1 | 3.11% (inactive)

SMILES | inhibition
O=C(O)c1cc(C(=O)O)cc(-c2ccc(C=c3sc4nc5ccccc5n4c3=O)o2)c1 | 22.2% (active)
CCN(CC)C(=O)c1nc[nH]c1C(=O)N(C)Cc1ccccc1 | 26.1% (active)
Cc1cc(N2C(=O)C(=O)/C(=C(/O)c3ccccc3)C2c2cccc(Br)c2)no1 (stereo not given) | 21.7% (active)
COC1=C(N2CCOCC2)C(=O)c2ccccc2C1=O | 33.9% (active)
COc1ccc(NC(=O)ON=Cc2ccccc2)cc1 | 2.45% (inactive)
CCOC(=O)c1c(C)nc(-c2ccccc2)nc1NC(=O)C(C)C | 2.52% (inactive)
Cc1ccc2nc(C(Cl)(Cl)Cl)nc(NN=Cc3ccc([N+](=O)[O-])cc3)c2c1 | -0.00251% (inactive)
COC(=O)NN=C(C)c1cccs1 | 2.45% (inactive)
COc1cc(NC(=O)COC(=O)c2ccc([N+](=O)[O-])s2)cc(OC)c1OC | 70.6% (active)
COC(=O)c1nn(-c2ccccc2)c(Sc2ccc(Cl)cc2)c1C=NO | -1.82% (inactive)
O=C(c1ccccc1)N1CCC(CC2CC(c3ccc(Cl)cc3)=NO2)(C(=O)NCC2CCCCC2)CC1 (stereo not given) | 22.5% (active)
CC(=NNc1ccccc1C(=O)O)c1cccs1 | 10.1% (inactive)
Oc1ccc(C=NNc2cccc3cccnc23)c(O)c1 | 1.33% (inactive)
Cc1nn(Cc2ccc(Cl)cc2Cl)c(Cl)c1C=NNC(=O)CNc1cccc(C(F)(F)F)c1 | 5.09% (inactive)
CCCOc1ccc(-c2c(C(=O)NN=Cc3ccccc3)nnn2-c2nonc2N)cc1 | 5.85% (inactive)
C=CCn1c(=C(C#N)c2nnc3n2CCCCC3)sc(=Cc2ccc(Cl)cc2)c1=O | 8.49% (inactive)
Cc1cc(C)nc(SCC(=O)N(C)C)n1 | 4.9% (inactive)
O=C1Nc2ccc([N+](=O)[O-])cc2C1=Nc1cccc(CO)c1 | 55.8% (active)
O=C(O)c1cc(NN=Cc2ccncc2)ccc1Cl | 14.4% (inactive)
CCOc1cc(C=NO)ccc1OS(=O)(=O)c1ccc(C)cc1 | -0.715% (inactive)
CON=C(C(=O)N[C@@H]1C(=O)N2C(C(=O)O)=C(COC(C)=O)CS[C@H]12)c1csc(N)n1 | 2.25% (inactive) and 5.96% (inactive)
CCC1SC(C)CC(=NNC(N)=O)C1C (stereo not given) | 1.74% (inactive)
CC1CCCN(C(=O)c2ccc3c(c2)C(=O)N(CCC2=CCCCC2)C3=O)C1 (stereo not given) | 39.5% (active)
CCOc1ccc(C=NNC(=O)c2nnn(-c3nonc3N)c2COc2ccc(F)cc2)cc1 | -139% (inactive)

SMILES | inhibition
CN(C)C=Nc1sc2c(c1C#N)CCC2 | 9.38% (inactive)
Cc1cc(Nc2ccc(C(=O)N3CCCCC3)cc2)c2cccc(C)c2n1 | 7.53% (inactive)
CCC(=NNC(=O)Nc1nonc1N)c1ccc(OC)c(OC)c1 | 2.18% (inactive)
CCCCCCC(=O)NN=CCc1ccccc1 | 0.89% (inactive)
CCN1C[C@@H]2[C@@H]3C(=O)N(Cc4ccccc4)C(=O)[C@@H]3[C@](C)(C1=O)N2C(=O)c1ccc(C(C)(C)C)cc1 | 28.4% (active)
Cc1cc(C(=O)NN=C2CC(=O)CC(C)(C)C2)c2ccccc2n1 | 6.67% (inactive)
C#CCOCCOCCOCCNc1nc(N2CCN(C(=O)[C@H](C(C)C)n3cc(CCO)nn3)CC2)nc(N2CCN(C(=O)[C@H]([C@@H](C)CC)n3cc(CCCN=C(N)N)nn3)CC2)n1 | 34.8% (active)
C#CCOCCOCCOCCNc1nc(N2CCN(C(=O)[C@H](C(C)C)n3cc(CCO)nn3)CC2)nc(N2CCN(C(=O)[C@H](C(C)C)n3cc(CCO)nn3)CC2)n1 | 0.233% (inactive)
O=C(CN(Cc1ccccc1)S(=O)(=O)c1ccc2c(c1)OCCO2)NN=Cc1cccc(Br)c1 | 0.583% (inactive)
Cc1ccc(NC(=O)ON=Cc2ccc(F)cc2)cc1 | 5.21% (inactive)
O=C(NC1CCCC1)C(c1ccc(N2CCOCC2)cc1)N(C(=O)c1ccco1)c1ccccc1F (stereo not given) | 38.4% (active)
COCCN1C=C2C(=O)C(C)(OC(=O)C3CCCC3)C(=O)C=C2C=C1c1ccsc1 (stereo not given) | 46.2% (active)
Cc1ccc(S(=O)(=O)N=C2C=C(Sc3ncn[nH]3)C(=O)c3ccccc32)cc1 | 63.7% (active)
CCOC(=O)C1=C(C)N=c2sc(=Cc3ccncc3)c(=O)n2C1c1ccc2c(c1)OCO2 (stereo not given) | -0.871% (inactive)
Cc1onc(C(=O)NN)c1C(=O)N1CCN(C(c2ccccc2)c2ccccc2)CC1 | 1.47% (inactive)
Cc1ccc(C=NN2CCN(Cc3ccccc3)CC2)o1 | 1.82% (inactive)
CCCCCCCNC(=O)C1(CC2CC(c3cccc(Br)c3)=NO2)CCN(C(=O)c2cc(OCC)c(OCC)c(OCC)c2)CC1 (stereo not given) | 3.99% (inactive)
O=c1c(=Cc2ccco2)sc2nc(-c3ccccc3Br)nn12 | 4.51% (inactive)
CC(=O)Oc1ccc2c(c1)C(=O)c1ccccc1C2=O | 6.5% (inactive)
CC(Oc1ccc(Cl)cc1)C(=O)NN=Cc1ccsc1 (stereo not given) | 0.279% (inactive)
COc1nc(Oc2ccc(=O)n(C)n2)nc(N(C)C)n1 | 29.8% (active)
Nc1c(Cl)cc(-c2csc(N3CCCC3c3nc4cc(Cl)c(Cl)cc4n3CCOCCO)n2)cc1Cl (stereo not given) | 28% (active)
N#CC(=C(O)CCl)c1nnc2n1CCCCC2 | 31.4% (active)
COc1ccc2c(c1)c(C(=O)NN=Cc1ccc(Br)cc1)c(C)n2C | 2.61% (inactive)

SMILES | inhibition
CCOC(=O)N1CCN(C(=O)CNC(=O)Cc2ccc(Cl)cc2)CC1 | 33.3% (active)
Cc1ccccc1OCC(=O)NN=C1CCOc2c(C)cccc21 | -0.822% (inactive)
COc1ccccc1N1CCN(N=C/C=C\c2ccccc2[N+](=O)[O-])CC1 | 7.46% (inactive)
CC(=NNc1ccccc1)c1c(O)cc(C)oc1=O | 2.24% (inactive)
CC1(OC(=O)CCc2ccccc2)C(=O)C=C2C=C(c3ccc(C#N)cc3)N(CCc3ccccn3)C=C2C1=O (stereo not given) | 0.0366% (inactive)
COCc1c(C)cc(C)c(C=NO)c1C | 3.47% (inactive)
O=C(CN1CCN(C(=O)c2ccco2)CC1)Nc1ccc2c(c1)OCO2 | 1.43% (inactive)
CC(=O)n1cc(C=NNC(=O)c2ccc(Cl)cc2)c2ccccc21 | 2.16% (inactive)
COc1cc(C=NN(C)C)ccc1OC(=O)c1cccs1 | 0.992% (inactive)
N#Cc1ccc(OCC(=O)NN=C2CC(c3ccccc3)Oc3ccccc32)cc1 (stereo not given) | 6.87% (inactive)
C=CCN1C(=O)c2ccc(C(=O)N3CCC(C(=O)OCC)CC3)cc2C1=O | -0.969% (inactive)
O=C(N[C@@H](Cc1ccccc1)C(=O)OCc1ccccc1)c1nc[nH]c1C(=O)NC1CCNCC1 | -1.66% (inactive)
N#CC(=NNc1cc(Cl)cc(Cl)c1)c1nnc2n1CCCCC2 | 3.3% (inactive)
COc1cc(C=Nn2c(C)nc3ccccc3c2=O)ccc1O | 12.2% (inactive)
CN(Cc1ccccc1)C(=O)c1cccc(C(=O)N(C)Cc2ccccc2)c1 | 0.499% (inactive)
Nc1nnnn1N=Cc1cc(Cl)ccc1O | -10.7% (inactive)
Cc1cc(=O)n2nc(N3CCCC(C(=O)NCCC4=CCCCC4)C3)sc2n1 (stereo not given) | 4.22% (inactive)
CC(=NNC(=O)Cc1c[nH]c2ccccc12)c1ccc2ccccc2c1 | -2.68% (inactive)
CC(OC(=O)c1ccc(Cl)cc1O)C(=O)NCCC1=CCCCC1 (stereo not given) | -2.32% (inactive)
O=C(O)c1ccc2c(c1)C(=O)N(c1ccc(/C=C/C(=O)c3ccccc3)cc1)C2=O | 8.59% (inactive)
COc1cc(C(C(=O)NC2CCCC2)N(C(=O)c2ccco2)c2ccccc2C(C)=O)cc(OC)c1OC (stereo not given) | 4.15% (inactive)
Oc1ccc(C=NNC2=NCCCCC2)c(O)c1 | -24.8% (inactive)
Cc1cnc(NC(=O)C2CCCC2)s1 | 31% (active)
